Results published in ChEMBL document CHEMBL1125672, “2-acetylpyridine thiosemicarbazones. 13. Derivatives with antifilarial activity” (1991).

What was measured:
Acanthocheilonema viteae = test: anti-filarial Activity was measured against Acanthocheilonema viteae in jirds at 25 mg/kg/day(5 days) dose; assay type: functional
Summary of the method: (§1)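 Jirds with established B. pahangi or A. viteae infections were given drug once daily for 5 days by subcutaneous injection, at the maximum tolerated dose and, where supply allowed, graded lower doses. Tolerance was first checked in noninfected jirds with a single 200 mg/kg oral or subcutaneous dose, watching 72 h for excessive weight loss or death. Macrofilarial suppression was the read-out.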

Onchocerca gutturosa [1] = test: Mean motility score for treated Onchocerca gutturosa involving LLCMK2 feeder cells at a concentration of 1.95*10e-8 M at 4.5 h; assay type: functional
Summary of the method: (§2)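 One male O. gutturosa per well over LLCMK2 feeder cells in MEM with 10% heat-inactivated FCS, antibiotics and bicarbonate, 5% CO2; compound introduced in DMSO (≤0.016%, equal DMSO in controls). Motility scored 0 (immotile) to 10 (maximal control activity) every 30 min to 4.5 h, then at 1, 2, 3, 4 and 7 days.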

Onchocerca gutturosa [2] = test: Mean motility score for treated Onchocerca gutturosa involving LLCMK2 feeder cells at a concentration of 1.95*10e-8 M at 72 h; assay type: functional; summary of the method: as §2
Onchocerca volvulus [3] = test: Colorimetric quantification of male Onchocerca volvulus viability, expressed as % inhibition of formazan formation at 3.1*10e-6 M conc. by using tetrazolium Dye MTT assay; assay type: functional
Summary of the method: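 Male O. volvulus dissected from human nodules within 24 h (kept in medium on ice), cultured without feeder cells in medium with 10% serum; drug from DMSO stock. MTT after 96 h: single worm, 0.5 mg/mL MTT, 30 min at 36.5 °C, formazan dissolved in DMSO 1 h at room temperature, absorbance 490 nm against DMSO blank.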

Onchocerca gutturosa [4] = test: Colorimetric quantification of male Onchocerca gutturosa viability, expressed as % inhibition of formazan formation at 3.05*10e-9 M conc. by using tetrazolium Dye MTT assay; assay type: functional
Summary of the method: (§3)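 Single intact male O. gutturosa, cultured with LLCMK2 feeder cells in MEM + 10% heat-inactivated FCS (5% CO2), drug added from DMSO (≤0.016% DMSO in controls). MTT read after 168 h: worm in 0.5 mg/mL MTT, 30 min at 36.5 °C, formazan solubilized in DMSO 1 h at room temperature, absorbance 490 nm vs DMSO blank.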

Onchocerca gutturosa [5] = test: Colorimetric quantification of male Onchocerca gutturosa viability, expressed as % inhibition of formazan formation at 4.88*10e-8M conc. by using tetrazolium Dye MTT assay; assay type: functional; summary of the method: as §3
Onchocerca gutturosa [6] = test: Mean motility score for treated Onchocerca gutturosa involving LLCMK2 feeder cells at a concentration of 5*10e-5 M at 0.5 h; assay type: functional
Summary of the method: (§4)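 Single male O. gutturosa worms (obtained following abattoir slaughter) per well in Eagle's MEM with 10% heat-inactivated fetal calf serum, penicillin, streptomycin, amphotericin B and bicarbonate, over LLCMK2 feeder cells, 5% CO2 in air. Drug dissolved in DMSO; controls received matched DMSO ≤0.016%. Motility scored 0 (immotile) to 10 (maximum control activity) every 30 min to 4.5 h, then days 1, 2, 3, 4, 7.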

Onchocerca gutturosa [7] = test: Mean motility score for treated Onchocerca gutturosa involving LLCMK2 feeder cells at a concentration of 5*10e-5 M at 168 h; assay type: functional; summary of the method: as §4
Onchocerca gutturosa [8] = test: Mean motility score for treated Onchocerca gutturosa involving LLCMK2 feeder cells at a concentration of 5*10e-5 M at 3 h; assay type: functional; summary of the method: as §4
Onchocerca gutturosa [9] = test: Mean motility score for treated Onchocerca gutturosa involving LLCMK2 feeder cells at a concentration of 5*10e-5 M at 4 h; assay type: functional; summary of the method: as §4
Onchocerca gutturosa [10] = test: Mean motility score for treated Onchocerca gutturosa involving LLCMK2 feeder cells at a concentration of 5*10e-5 M at 96 h; assay type: functional
Summary of the method: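 Single male O. gutturosa worms per well in Eagle's MEM with 10% heat-inactivated fetal calf serum, antibiotics and bicarbonate, over LLCMK2 feeder cells, 5% CO2 in air. Test chemical dissolved in DMSO and diluted into medium; control wells got matched DMSO not exceeding 0.016%. Motility scored 0 (immotile) to 10 (maximum control motility) every 30 min for 4.5 h, then at 1, 2, 3, 4 and 7 days.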

Onchocerca gutturosa [11] = test: Mean motility score for treated Onchocerca gutturosa involving LLCMK2 feeder cells at a concentration of 1.95*10e-8 M at 3 h; assay type: functional; conditions: in the assay text read “1.95*10e-7 M” for “1.95*10e-8 M”; summary of the method: as §2
Onchocerca gutturosa [12] = test: Mean motility score for treated Onchocerca gutturosa involving LLCMK2 feeder cells at a concentration of 3.1*10e-6 M at 4.5 h; assay type: functional; summary of the method: as §4
Onchocerca gutturosa [13] = test: Mean motility score for treated Onchocerca gutturosa involving LLCMK2 feeder cells at a concentration of 3.05*10e-9 M at 3.5 h; assay type: functional; summary of the method: as §4
Onchocerca gutturosa [14] = test: Mean motility score for treated Onchocerca gutturosa involving LLCMK2 feeder cells at a concentration of 1.95*10e-8 M at 24 h; assay type: functional; summary of the method: as §2
Onchocerca gutturosa [15] = test: Mean motility score for treated Onchocerca gutturosa involving LLCMK2 feeder cells at a concentration of 3.1*10e-6 M at 1 h; assay type: functional; summary of the method: as §4
Onchocerca gutturosa [16] = test: Mean motility score for treated Onchocerca gutturosa involving LLCMK2 feeder cells at a concentration of 3.1*10e-6 M at 2.5 h; assay type: functional; summary of the method: as §4
Onchocerca gutturosa [17] = test: Mean motility score for treated Onchocerca gutturosa involving LLCMK2 feeder cells at a concentration of 3.05*10e-9 M at 4.5 h; assay type: functional; summary of the method: as §4
Onchocerca volvulus [18] = test: Mean motility score for treated Onchocerca volvulus excluding LLCMK2 feeder cells at a concentration of 5*10e-5 M at 48 h
Onchocerca volvulus [19] = test: Mean motility score for treated Onchocerca volvulus excluding LLCMK2 feeder cells at a concentration of 5*10e-5 M at 72 h
Onchocerca volvulus [20] = test: Mean motility score for treated Onchocerca volvulus excluding LLCMK2 feeder cells at a concentration of 5*10e-5 M at 1.5 h
Onchocerca volvulus [21] = test: Mean motility score for treated Onchocerca volvulus excluding LLCMK2 feeder cells at a concentration of 3.1*10e-6 M at 48 h
Brugia pahangi [22] = test: anti-filarial Activity was measured against Brugia pahangi in jirds at 100 mg/kg/day(5 days) dose; assay type: functional; summary of the method: as §1
Brugia pahangi [23] = test: anti-filarial Activity was measured against Brugia pahangi in jirds at 50 mg/kg/day(5 days) dose; assay type: functional; summary of the method: as §1
Onchocerca gutturosa [24] = test: Mean motility score for treated Onchocerca gutturosa involving LLCMK2 feeder cells at a concentration of 1.21*10e-8M at 168 h; assay type: functional; summary of the method: as §2
Onchocerca gutturosa [25] = test: Mean motility score for treated Onchocerca gutturosa involving LLCMK2 feeder cells at a concentration of 3.05*10e-9 M at 1.5 h; assay type: functional; summary of the method: as §2
Onchocerca gutturosa [26] = test: Mean motility score for treated Onchocerca gutturosa involving LLCMK2 feeder cells at a concentration of 1.94*10e-7M at 2 h; assay type: functional; summary of the method: as §2
Onchocerca gutturosa [27] = test: Mean motility score for treated Onchocerca gutturosa involving LLCMK2 feeder cells at a concentration of 1.94*10e-7M at 24 h; assay type: functional; summary of the method: as §2
Onchocerca gutturosa [28] = test: Mean motility score for treated Onchocerca gutturosa involving LLCMK2 feeder cells at a concentration of 1.94*10e-7M at 48 h; assay type: functional; summary of the method: as §2

Row | Structure (SMILES) | Suppression (Acanthocheilonema viteae) | Inhibition (Onchocerca volvulus [3]) | Motility (Onchocerca gutturosa [6]) | Motility (Onchocerca gutturosa [8]) | Motility (Onchocerca gutturosa [9]) | Motility (Onchocerca gutturosa [10]) | Motility (Onchocerca gutturosa [13]) | Motility (Onchocerca gutturosa [17]) | Motility (Onchocerca volvulus [18]) | Motility (Onchocerca volvulus [19]) | Motility (Onchocerca volvulus [20]) | Motility (Onchocerca volvulus [21]) | other results
1 | C/C(=N\NC(=S)N1CCCCCC1)c1ccccn1 | 100% | 39.6% | 6 | 2.2 | 1.5 | 0 | 8.3 | 9.5 | 1 | 1 | 8 | 0.6 | Motility (Onchocerca gutturosa [1]): 9.5; Motility (Onchocerca gutturosa [2]): 1; Inhibition (Onchocerca gutturosa [4]): 19.5%; Inhibition (Onchocerca gutturosa [5]): 31.7%; Motility (Onchocerca gutturosa [7]): 0; Motility (Onchocerca gutturosa [11]): 10; Motility (Onchocerca gutturosa [12]): 9.5; Motility (Onchocerca gutturosa [14]): 8; Motility (Onchocerca gutturosa [15]): 9.8; Motility (Onchocerca gutturosa [16]): 8.5
2 | C/C(=N\NC(S)=Nc1ccccc1N)c1ccccn1 | 94% | 65.3% | 10 | 9.3 | 9.5 | 1.5 | 7.3 | 7.5 | 3.6 | 2.4 | 4.4 | 2 | Suppression (Brugia pahangi [22]): 100%; Suppression (Brugia pahangi [23]): 100%; Motility (Onchocerca gutturosa [24]): 1; Motility (Onchocerca gutturosa [25]): 8.3; Motility (Onchocerca gutturosa [26]): 9; Motility (Onchocerca gutturosa [27]): 8; Motility (Onchocerca gutturosa [28]): 4
